Measured values as given in ChEMBL document CHEMBL4145448, “Broad activity of diphenyleneiodonium analogues against Mycobacterium tuberculosis, malaria parasites and bacterial pathogens” (Eur J Med Chem, 2018).

Legend:
Klebsiella pneumoniae [1] = assay: Antibacterial activity against Klebsiella pneumoniae isolate M320445 after 18 hrs by broth microdilution method; format: functional; conditions: isolate M320445, 18 h
Outline: (§1)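 Broth microdilution per CLSI in cation-adjusted Mueller-Hinton broth. 100 µL inoculum (~10^6 cfu/mL in CaMHB) mixed with 100 µL CaMHB containing compound, 0 to 128 µM. Incubated 18 h at 37 °C. MIC taken as the lowest concentration with no visible growth. Polymyxin B served as positive control. Isolates were stored at -80 °C in tryptone soy broth with 20% glycerol.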

[2] = Selectivity index, ratio of CC50 for human HepG2 cells in presence of 1% FBS to MIC for Pseudomonas aeruginosa isolate 912; format: toxicity; conditions: read-out: Selectivity Index
Outline: (§2)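 Selectivity index is CC50 (1% FBS) divided by MIC. […] They then got compound at 300 to 0.14 µM (3-fold steps) for 24 h at 37 °C, 5% CO2. Resazurin (10 µM, 2 h) was read at ex/em 560/590 in duplicate wells. For MIC, CLSI broth microdilution was run in CaMHB with ~10^6 cfu/mL inoculum and 0–128 µM compound.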

[3] = Selectivity index, ratio of CC50 for human HepG2 cells in presence of 1% FBS to MIC for Pseudomonas aeruginosa isolate 19147nm; format: toxicity; conditions: read-out: Selectivity Index; outline: as §2
[4] = Selectivity index, ratio of CC50 for human HepG2 cells in presence of 1% FBS to MIC for Klebsiella pneumoniae isolate 224-11-C; format: toxicity; conditions: read-out: Selectivity Index
Klebsiella pneumoniae [5] = assay: Antibacterial activity against Klebsiella pneumoniae isolate 248-33-D after 18 hrs by broth microdilution method; format: functional; outline: as §1
[6] = Selectivity index, ratio of CC50 for human HepG2 cells in presence of 1% FBS to MIC for Klebsiella pneumoniae isolate 1; format: toxicity; conditions: read-out: Selectivity Index
Pseudomonas aeruginosa [7] = assay: Antibacterial activity against Pseudomonas aeruginosa isolate M146201 after 18 hrs by broth microdilution method; format: functional; conditions: isolate M146201, 18 h; outline: as §1
Staphylococcus aureus [8] = assay: Antibacterial activity against methicillin-resistant Staphylococcus aureus ATCC 43300 after 18 hrs by broth microdilution method; format: functional; conditions: ATCC 43300, 18 h; outline: as §1
Klebsiella pneumoniae [9] = assay: Antibacterial activity against Klebsiella pneumoniae isolate 224-11-C after 18 hrs by broth microdilution method; format: functional; outline: as §1
[10] = Selectivity index, ratio of CC50 for human HepG2 cells in presence of 1% FBS to MIC for Klebsiella pneumoniae isolate 248-33-D; format: toxicity; conditions: read-out: Selectivity Index
Acinetobacter baumannii [11] = assay: Antibacterial activity against Acinetobacter baumannii isolate 07AC-336 after 18 hrs by broth microdilution method; format: functional; conditions: isolate 07AC-336, 18 h; outline: as §1
[12] = Selectivity index, ratio of CC50 for human HepG2 cells in presence of 1% FBS to MIC for vancomycin-resistant Enterococcus faecium ATCC 700221; format: toxicity; conditions: read-out: Selectivity Index; outline: as §2
[13] = Selectivity index, ratio of CC50 for human HepG2 cells in presence of 1% FBS to MIC for Acinetobacter baumannii ATCC 17978 col10; format: toxicity; conditions: read-out: Selectivity Index
[14] = Selectivity index, ratio of CC50 for human HepG2 cells in presence of 1% FBS to MIC for Pseudomonas aeruginosa QLD PSA 1; format: toxicity; conditions: read-out: Selectivity Index; outline: as §2
[15] = Selectivity index, ratio of CC50 for human HepG2 cells in presence of 1% FBS to MIC for Acinetobacter baumannii ATCC 19606; format: toxicity; conditions: read-out: Selectivity Index
[16] = Selectivity index, ratio of CC50 for human HepG2 cells in presence of 1% FBS to MIC for Escherichia coli N4149; format: toxicity; conditions: read-out: Selectivity Index
[17] = tested on: Mycobacterium tuberculosis; assay: Antimycobacterial activity against Mycobacterium tuberculosis H37Rv ATCC 25618 after 7 days by resazurin dye based assay; format: functional; conditions: H37Rv ATCC 25618, 168 h
Outline: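 H37Rv grown at 37 °C in 7H9 with 10% ADC, 0.5% glycerol and 0.02% tyloxapol. Compounds serially diluted in water, 0 to 10 µM, in triplicate. Culture adjusted to OD600 0.001 and incubated 7 days at 37 °C. Resazurin (0.05% w/v) added for 4-24 h and fluorescence read at 590 nm. MIC is the lowest concentration giving complete growth inhibition versus untreated. Rifampicin served as control.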

Pseudomonas aeruginosa [18] = assay: Antibacterial activity against Pseudomonas aeruginosa isolate 912 after 18 hrs by broth microdilution method; format: functional; conditions: isolate 912, 18 h; outline: as §1
[19] = Selectivity index, ratio of CC50 for human HepG2 cells in presence of 1% FBS to MIC for vancomycin-intermediate Staphylococcus aureus ATCC 700698; format: toxicity; conditions: read-out: Selectivity Index; outline: as §2
[20] = Selectivity index, ratio of CC50 for human HepG2 cells in presence of 1% FBS to MIC for Escherichia coli N2381; format: toxicity; conditions: read-out: Selectivity Index
[21] = Selectivity index, ratio of CC50 for human HepG2 cells in presence of 1% FBS to MIC for vancomycin-resistant Staphylococcus aureus ATCC 700699; format: toxicity; conditions: read-out: Selectivity Index; outline: as §2
Staphylococcus aureus [22] = assay: Antibacterial activity against vancomycin-resistant Staphylococcus aureus ATCC 700699 after 18 hrs by broth microdilution method; format: functional; conditions: ATCC 700699, 18 h; outline: as §1
Acinetobacter baumannii [23] = assay: Antibacterial activity against Acinetobacter baumannii ATCC 19606 col10 after 18 hrs by broth microdilution method; format: functional; conditions: ATCC 19606 = CIP 70.34 = JCM 6841 col10, 18 h; outline: as §1
[24] = Selectivity index, ratio of CC50 for human HepG2 cells in presence of 1% FBS to MIC for Acinetobacter baumannii ATCC 19606 col10; format: toxicity; conditions: read-out: Selectivity Index
[25] = Selectivity index, ratio of CC50 for human HepG2 cells in presence of 1% FBS to MIC for Mycobacterium tuberculosis H37Rv ATCC 25618; format: toxicity; conditions: read-out: Selectivity Index
[26] = Cytotoxicity against human HepG2 cells after 24 hrs in presence of 1% FBS by resazurin dye based assay; format: cell-based
Outline: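 HepG2 cells seeded at 4000/well in DMEM with 1% FBS and allowed to attach for 24 h at 37 °C, 5% CO2. Compounds added from 300 to 0.14 µM in 3-fold steps and incubated 24 h. 10 µM resazurin added for 2 h, fluorescence read at ex/em 560/590. Percent viability computed relative to untreated and negative controls, duplicate wells.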

Acinetobacter baumannii [27] = assay: Antibacterial activity against Acinetobacter baumannii ATCC 19606 after 18 hrs by broth microdilution method; format: functional; conditions: ATCC 19606 = CIP 70.34 = JCM 6841, 18 h; outline: as §1
[28] = Selectivity index, ratio of CC50 for human HepG2 cells in presence of 1% FBS to MIC for methicillin-resistant Staphylococcus aureus ATCC 43300; format: toxicity; conditions: read-out: Selectivity Index; outline: as §2
Staphylococcus aureus [29] = assay: Antibacterial activity against vancomycin-intermediate Staphylococcus aureus ATCC 700698 after 18 hrs by broth microdilution method; format: functional; conditions: ATCC 700698, 18 h; outline: as §1
Klebsiella pneumoniae [30] = assay: Antibacterial activity against Klebsiella pneumoniae isolate 1 after 18 hrs by broth microdilution method; format: functional; conditions: isolate 1, 18 h; outline: as §1
Acinetobacter baumannii [31] = assay: Antibacterial activity against Acinetobacter baumannii ATCC 17978 col10 after 18 hrs by broth microdilution method; format: functional; conditions: ATCC 17978 col10, 18 h; outline: as §1
[32] = Selectivity index, ratio of CC50 for human HepG2 cells in presence of 1% FBS to MIC for Acinetobacter baumannii ATCC 17978; format: toxicity; conditions: read-out: Selectivity Index

SMILES | MIC (Klebsiella pneumoniae [1]) | selectivity ratio [2] | selectivity ratio [3] | selectivity ratio [4] | MIC (Klebsiella pneumoniae [5]) | selectivity ratio [6] | MIC (Pseudomonas aeruginosa [7]) | MIC (Staphylococcus aureus [8]) | MIC (Klebsiella pneumoniae [9]) | selectivity ratio [10] | MIC (Acinetobacter baumannii [11]) | selectivity ratio [12] | selectivity ratio [13] | selectivity ratio [14] | selectivity ratio [15] | selectivity ratio [16] | MIC [17] | MIC (Pseudomonas aeruginosa [18]) | selectivity ratio [19] | selectivity ratio [20] | other results
N#Cc1ccc2c(c1)[I+]c1ccccc1-2 | 35 µM | 0.75 | 1.5 | > 0.05 | > 71 µM | > 0.05 | 18 µM | 4.4 µM | > 71 µM | > 0.05 | > 71 µM | 1.5 | 1.5 | 0.37 | 0.19 | 0.05 | 0.29 µM | 4.4 µM | 0.37 | 0.05 | selectivity ratio [21]: 0.37; MIC (Staphylococcus aureus [22]): 8.8 µM; MIC (Acinetobacter baumannii [23]): 2.2 µM; selectivity ratio [24]: 1.5; selectivity ratio [25]: 12; CC50 at 24 h [26]: 3.3 µM; MIC (Acinetobacter baumannii [27]): 18 µM; selectivity ratio [28]: 0.75; MIC (Staphylococcus aureus [29]): 8.8 µM; MIC (Klebsiella pneumoniae [30]): > 71 µM; MIC (Acinetobacter baumannii [31]): 2.2 µM; selectivity ratio [32]: 0.75
Cc1ccc2c(c1)[I+]c1ccccc1-2.O=S(=O)([O-])C(F)(F)F | 36 µM | 0.81 | 0.81 | 0.05 | 72 µM | 0.05 | 36 µM | 4.5 µM | 72 µM | 0.05 | 18 µM | 0.81 | 3.2 | > 0.05 | 0.41 | 0.05 | 0.57 µM | 4.5 µM | 0.41 | 0.05 | selectivity ratio [21]: 0.398; MIC (Staphylococcus aureus [22]): 9.05 µM; MIC (Acinetobacter baumannii [23]): 4.5 µM; selectivity ratio [24]: 0.81; selectivity ratio [25]: 6.4; CC50 at 24 h [26]: 3.6 µM; MIC (Acinetobacter baumannii [27]): 9.1 µM; selectivity ratio [28]: 0.81; MIC (Staphylococcus aureus [29]): 9.1 µM; MIC (Klebsiella pneumoniae [30]): 72 µM; MIC (Acinetobacter baumannii [31]): 1.1 µM; selectivity ratio [32]: 0.81
Clc1ccc2c(c1)-c1ccccc1[I+]2 | 35 µM | 3.7 | 3.7 | 0.47 | 17 µM | 0.47 | 4.3 µM | 2.2 µM | 35 µM | 0.93 | 8.7 µM | 1.9 | 30 | 1.9 | 3.7 | 0.93 | 0.54 µM | 4.3 µM | 3.7 | 0.93 | selectivity ratio [21]: 3.7; MIC (Staphylococcus aureus [22]): 4.3 µM; MIC (Acinetobacter baumannii [23]): 2.2 µM; selectivity ratio [24]: 7.5; selectivity ratio [25]: 30; CC50 at 24 h [26]: 16.1 µM; MIC (Acinetobacter baumannii [27]): 4.3 µM; selectivity ratio [28]: 7.5; MIC (Staphylococcus aureus [29]): 4.3 µM; MIC (Klebsiella pneumoniae [30]): 35 µM; MIC (Acinetobacter baumannii [31]): 0.5 µM; selectivity ratio [32]: 7.5
